According to ChEMBL document CHEMBL1149289, “Synthesis and antibacterial activity of new poly-S-lysine-porphyrin conjugates” (J Med Chem, 2004):

Key:
Staphylococcus aureus [1] = assay: Logarithmic survival of methicillin-resistant Staphylococcus aureus 110 at 5 uM after 10 mins and irradiated with white light at the fluence rate of 50 mW/cm2 for 30 mins relative to control; assay type: functional; conditions: light or radiation study
Outline: (§1)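 MRSA 110 grown aerobically at 37 °C on BHA. Stationary-phase cells were taken into BHI, washed twice in PBS and diluted to OD650 ~0.7 (10^8 to 10^9 cells/mL). Suspensions were held with photosensitizer for 10 min in the dark at room temperature, then given white light for 30 min. Cells were serially diluted, plated on BHA and counted after 16–20 h at 37 °C. Survival = cfu ÷ cfu of photosensitizer-free controls.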

Escherichia coli [2] = assay: Logarithmic survival of Escherichia coli O4 at 0.01 uM after 10 mins and irradiated with white light at the fluence rate of 50 mW/cm2 for 30 mins relative to control; assay type: functional; conditions: O4, light or radiation study
Outline: (§2)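 Strains grown aerobically at 37 °C on brain heart agar; stationary-phase cells washed twice in PBS and adjusted to OD650 ca. 0.7 (10^8 to 10^9 cells/mL). Cells incubated with photosensitizer at various concentrations for 10 min in the dark at room temperature, then irradiated with white light at 50 mW/cm² for 30 min. Survivors counted as cfu on BHA after 16–20 h at 37 °C, expressed relative to no-photosensitizer controls. Dark controls were run without irradiation.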

Escherichia coli [3] = assay: Logarithmic survival of Escherichia coli O4 at 0.25 uM after 10 mins and irradiated with white light at the fluence rate of 50 mW/cm2 for 30 mins relative to control; assay type: functional; conditions: O4, light or radiation study; outline: as §2
Escherichia coli [4] = assay: Logarithmic survival of Escherichia coli O4 at 1 uM after 10 mins and irradiated with white light at the fluence rate of 50 mW/cm2 for 30 mins relative to control; assay type: functional; conditions: O4, light or radiation study; outline: as §2
Escherichia coli [5] = assay: Logarithmic survival of Escherichia coli O4 at 5 uM after 10 mins and irradiated with white light at the fluence rate of 50 mW/cm2 for 30 mins relative to control; assay type: functional; conditions: O4, light or radiation study; outline: as §2
Escherichia coli [6] = assay: Logarithmic survival of Escherichia coli O4 at 10 uM after 10 mins and irradiated with white light at the fluence rate of 50 mW/cm2 for 30 mins relative to control; assay type: functional; conditions: O4, light or radiation study; outline: as §2
Staphylococcus aureus [7] = assay: Logarithmic survival of Staphylococcus aureus ATCC 25923 at 0.1 uM after 10 mins and irradiated with white light at the fluence rate of 50 mW/cm2 relative to control; assay type: functional; conditions: ATCC 25923, light or radiation study
Outline: (§3)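 S. aureus ATCC 25923 or MRSA 110 (PBS-washed, 10^8 to 10^9 cells/mL) were incubated with 0.1 μM photosensitizer for 10 min in the dark at room temperature. They were then irradiated with white light at 50 mW/cm² for varying times up to 30 min. Survival was read as cfu on BHA and divided by cfu of controls without photosensitizer.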

Staphylococcus aureus [8] = assay: Logarithmic survival of Staphylococcus aureus ATCC 25923 at 0.1 uM after 10 mins and irradiated with white light at the fluence rate of 50 mW/cm2 for 1 min relative to control; assay type: functional; conditions: ATCC 25923, light or radiation study; outline: as §3
Staphylococcus aureus [9] = assay: Logarithmic survival of Staphylococcus aureus ATCC 25923 at 0.1 uM after 10 mins and irradiated with white light at the fluence rate of 50 mW/cm2 for 2.5 mins relative to control; assay type: functional; conditions: ATCC 25923, light or radiation study; outline: as §3
Staphylococcus aureus [10] = assay: Logarithmic survival of methicillin-resistant Staphylococcus aureus 110 at 0.1 uM after 10 mins and irradiated with white light at the fluence rate of 50 mW/cm2 for 5 mins relative to control; assay type: functional; conditions: light or radiation study; outline: as §3
Staphylococcus aureus [11] = assay: Logarithmic survival of methicillin-resistant Staphylococcus aureus 110 at 0.1 uM after 10 mins and irradiated with white light at the fluence rate of 50 mW/cm2 for 10 mins relative to control; assay type: functional; conditions: light or radiation study; outline: as §3
Staphylococcus aureus [12] = assay: Logarithmic survival of methicillin-resistant Staphylococcus aureus 110 at 0.1 uM after 10 mins and irradiated with white light at the fluence rate of 50 mW/cm2 for 20 mins relative to control; assay type: functional; conditions: light or radiation study; outline: as §3
Staphylococcus aureus [13] = assay: Drug uptake per mg of protein in methicillin-resistant Staphylococcus aureus 110 at 2.5 uM after 10 mins; assay type: ADME, organism-based; conditions: in vivo
Outline: (§4)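 Bacterial suspensions (10^8 to 10^9 cells/mL in PBS) were incubated with porphyrin for 10 min in the dark at room temperature, then centrifuged. The pellet was digested in 2% aqueous SDS. Porphyrin was quantified by spectrofluorimetry and cell protein by modified Lowry assay (BSA standard). Uptake is given as nmol per mg cell protein.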

Escherichia coli [14] = assay: Drug uptake per mg of protein in Escherichia coli O4 at 0.5 uM after 10 mins; assay type: ADME, organism-based; conditions: in vivo; outline: as §4
Escherichia coli [15] = assay: Drug uptake per mg of protein in Escherichia coli O4 at 1 uM after 10 mins; assay type: ADME, organism-based; conditions: in vivo; outline: as §4
Escherichia coli [16] = assay: Drug uptake per mg of protein in Escherichia coli O4 at 10 uM after 10 mins; assay type: ADME, organism-based; conditions: in vivo; outline: as §4
Staphylococcus aureus [17] = assay: Logarithmic survival of Staphylococcus aureus ATCC 25923 at 0.01 uM after 10 mins and irradiated with white light at the fluence rate of 50 mW/cm2 for 30 mins relative to control; assay type: functional; conditions: ATCC 25923, light or radiation study; outline: as §2
Staphylococcus aureus [18] = assay: Logarithmic survival of Staphylococcus aureus ATCC 25923 at 0.1 uM after 10 mins and irradiated with white light at the fluence rate of 50 mW/cm2 for 30 mins relative to control; assay type: functional; conditions: ATCC 25923, light or radiation study; outline: as §3
Staphylococcus aureus [19] = assay: Logarithmic survival of Staphylococcus aureus ATCC 25923 at 0.5 uM after 10 mins and irradiated with white light at the fluence rate of 50 mW/cm2 for 30 mins relative to control; assay type: functional; conditions: ATCC 25923, light or radiation study; outline: as §2
Staphylococcus aureus [20] = assay: Logarithmic survival of Staphylococcus aureus ATCC 25923 at 1 uM after 10 mins and irradiated with white light at the fluence rate of 50 mW/cm2 for 30 mins relative to control; assay type: functional; conditions: ATCC 25923, light or radiation study; outline: as §2
Staphylococcus aureus [21] = assay: Logarithmic survival of methicillin-resistant Staphylococcus aureus 110 at 0.25 uM after 10 mins and irradiated with white light at the fluence rate of 50 mW/cm2 for 30 mins relative to control; assay type: functional; conditions: light or radiation study; outline: as §1
Staphylococcus aureus [22] = assay: Logarithmic survival of methicillin-resistant Staphylococcus aureus 110 at 0.5 uM after 10 mins and irradiated with white light at the fluence rate of 50 mW/cm2 for 30 mins relative to control; assay type: functional; conditions: light or radiation study; outline: as §1
[23] = Photostability after irradiation with white light at the fluence rate of 50 mW/cm2 for 3 mins; assay type: ADME; conditions: read-out: Stability
[24] = Photostability after irradiation with white light at the fluence rate of 50 mW/cm2 for 5 mins; assay type: ADME; conditions: read-out: Stability
[25] = Photostability after irradiation with white light at the fluence rate of 50 mW/cm2 for 30 mins; assay type: ADME; conditions: read-out: Stability
Staphylococcus aureus [26] = assay: Antibacterial activity against Staphylococcus aureus ATCC 25923 measured as 4 log decrease in survival; assay type: functional; outline: as §2
Escherichia coli [27] = assay: Antibacterial activity against Escherichia coli O4 measured as 4 log decrease in survival; assay type: functional; outline: as §2
Staphylococcus aureus [28] = assay: Drug uptake per mg of protein in Staphylococcus aureus ATCC 25923 at 0.5 uM after 10 mins; assay type: ADME, organism-based; conditions: in vivo; outline: as §4
Staphylococcus aureus [29] = assay: Drug uptake per mg of protein in Staphylococcus aureus ATCC 25923 at 1 uM after 10 mins; assay type: ADME, organism-based; conditions: in vivo; outline: as §4
Staphylococcus aureus [30] = assay: Drug uptake per mg of protein in Staphylococcus aureus ATCC 25923 at 2.5 uM after 10 mins; assay type: ADME, organism-based; conditions: in vivo; outline: as §4
Staphylococcus aureus [31] = assay: Drug uptake per mg of protein in Staphylococcus aureus ATCC 25923 at 5 uM after 10 mins; assay type: ADME, organism-based; conditions: in vivo; outline: as §4
Staphylococcus aureus [32] = assay: Drug uptake per mg of protein in methicillin-resistant Staphylococcus aureus 110 at 1 uM after 10 mins; assay type: ADME, organism-based; conditions: in vivo; outline: as §4

| SMILES | survival at 5 µM (Staphylococcus aureus [1]) | survival at 0.01 µM (Escherichia coli [2]) | survival at 0.25 µM (Escherichia coli [3]) | survival at 1 µM (Escherichia coli [4]) | survival at 5 µM (Escherichia coli [5]) | survival at 10 µM (Escherichia coli [6]) | survival at 0.1 µM (Staphylococcus aureus [7]) | survival at 0.1 µM (Staphylococcus aureus [8]) | survival at 0.1 µM (Staphylococcus aureus [9]) | survival at 0.1 µM (Staphylococcus aureus [10]) | survival at 0.1 µM (Staphylococcus aureus [11]) | survival at 0.1 µM (Staphylococcus aureus [12]) | Drug uptake (Staphylococcus aureus [13]) | Drug uptake (Escherichia coli [14]) | Drug uptake (Escherichia coli [15]) | Drug uptake (Escherichia coli [16]) | survival at 0.01 µM (Staphylococcus aureus [17]) | survival at 0.1 µM (Staphylococcus aureus [18]) | survival at 0.5 µM (Staphylococcus aureus [19]) | survival at 1 µM (Staphylococcus aureus [20]) | further results |
| --- | --- | --- | --- | --- | --- | --- | --- | --- | --- | --- | --- | --- | --- | --- | --- | --- | --- | --- | --- | --- | --- |
| O=C(O)c1ccc(-c2c3nc(c(-c4ccncc4)c4ccc([nH]4)c(-c4ccncc4)c4nc(c(-c5ccncc5)c5ccc2[nH]5)C=C4)C=C3)cc1 [PORPHIRIN] | -3.07 | 2 | 1.7 | 1.72 | 1.6 | -4.06 | 1.91 | 1.49 | 0.22 | 1.61 | 0.98 | -0.6 | 47 nmol/mg | 4.16 nmol/mg | 7.65 nmol/mg | 163 nmol/mg | 2 | -1.7 | -2.39 | -2.7% | survival at 0.25 µM (Staphylococcus aureus [21]): -1.39%; survival at 0.5 µM (Staphylococcus aureus [22]): -1.58%; remaining at 0.05 h [23]: 97%; remaining at 5 min [24]: 96%; remaining at 0.5 h [25]: 85%; Activity (Staphylococcus aureus [26]): 0.25 µM; Activity (Escherichia coli [27]): 10 µM; Drug uptake (Staphylococcus aureus [28]): 3.15 nmol/mg; Drug uptake (Staphylococcus aureus [29]): 7.7 nmol/mg; Drug uptake (Staphylococcus aureus [30]): 32.1 nmol/mg; Drug uptake (Staphylococcus aureus [31]): 81.4 nmol/mg; Drug uptake (Staphylococcus aureus [32]): 15 nmol/mg |
| C[n+]1ccc(-c2c3nc(c(-c4cc[n+](C)cc4)c4ccc([nH]4)c(-c4cc[n+](C)cc4)c4nc(c(-c5ccc(C(=O)O)cc5)c5ccc2[nH]5)C=C4)C=C3)cc1.[I-].[I-].[I-] | -2.29 | 2 | 1.64 | 0.68 | -2.57 | -4.36 | 0.82 | 0.67 | 0.49 | 1.87 | 1.7 | 1.79 | 7.69 nmol/mg | 1.29 nmol/mg | 2.47 nmol/mg | 6.88 nmol/mg | 2 | 1.87 | -0.42 | -1.32% | survival at 0.25 µM (Staphylococcus aureus [21]): 1.68%; survival at 0.5 µM (Staphylococcus aureus [22]): 1.33%; remaining at 0.05 h [23]: 86%; remaining at 5 min [24]: 83%; remaining at 0.5 h [25]: 67%; Activity (Staphylococcus aureus [26]): 2.5 µM; Activity (Escherichia coli [27]): 5 µM; Drug uptake (Staphylococcus aureus [28]): 1.88 nmol/mg; Drug uptake (Staphylococcus aureus [29]): 3.71 nmol/mg; Drug uptake (Staphylococcus aureus [30]): 7.77 nmol/mg; Drug uptake (Staphylococcus aureus [31]): 9.97 nmol/mg; Drug uptake (Staphylococcus aureus [32]): 5.43 nmol/mg |
